The target of this data set is T1, EHD1-EH (Homo sapiens, UniProt Q9H4M9).
T1 sequence (Q9H4M9 444-532 limits assumed): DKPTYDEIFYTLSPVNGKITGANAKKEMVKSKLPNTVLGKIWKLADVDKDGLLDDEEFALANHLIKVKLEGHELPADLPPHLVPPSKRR
Briefly: Fluorescence polarization. Type of data set: binding. In a few lines:
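Fluorescein-labelled peptide probes mixed with the EHD1 EH domain; binding read by fluorescence polarization. Buffer: 25 mM MOPS (pH 6.8), 1 mM CaCl2, 15 mM NaCl, 1.5% DMSO, 0.1% Tween 20.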
For orientation: In fluorescence polarisation assays a small probe gives low polarisation when free and higher when bound to something large.

fluorescein = fluorescein: fluorescein label on the Lys side chain

For “-YAPAEEGK(Flu)- (cyclo(YAPAEEGK(fluorescein))) [cAPA^Flu]”, the “binding to EHD1-EH” value (up to 67 μM EHD1-EH, 15 mM NaCl) was “No binding was observed”.
For the setting “FP direct binding, reduced charge analogue relative to cNPF1^Flu”, “-YNPFEAGK(Flu)- (cyclo(YNPFEAGK(fluorescein))) [cNPF5^Flu]” yielded a loss of affinity of 3 fold.

(Values after publication PMC4116148 (Biochemistry, 2014).)
